Experimental data gathered from unrelated publications.
Protocols differ between the studies behind these lines.
HDAC6: Protein deacetylase HDAC6 (HDAC6, Homo sapiens, UniProt Q9UBN7)
TNK1: Non-receptor tyrosine-protein kinase TNK1 (TNK1, Homo sapiens, UniProt Q13470)

SMILES | target | read-out | action | method | concentration | measurement | value
Cc1c(OS(=O)(=O)Oc2ccc(C(C)(C)C)cc2)cccc1C(=O)NO | HDAC6 | enzyme activity | inhibitor | fluorescence | 10 µM | inhibition | 30%
CCc1nn(C)c2nc(-c3ccc(C(=O)O)cc3)nc(NCc3ccc(F)cc3)c12 | 3',5'-cyclic-AMP phosphodiesterase 4D (PDE4D, Homo sapiens, UniProt Q08499) | enzyme activity | inhibitor | radiometric | 10 µM | inhibition | 42.1%
COc1cc(-c2cncc3c2CN(C)Cc2cc(N4CCNCC4)ccc2-3)cc(OC)c1OC | Death-associated protein kinase 1 (DAPK1, Homo sapiens, UniProt P53355) | enzyme activity | inhibitor | – | 1 µM | remaining activity | 101%
Cc1ncsc1-c1ccc(CNC(=O)[C@@H]2C[C@@H](O)CN2C(=O)[C@@H](NC(=O)CCCCCCCCNC(=O)CN2CCN(C(=O)c3ccc(Nc4nc(C5CC5)cn5c(-c6cn[nH]c6)cnc45)c(F)c3)CC2)C(C)(C)C)cc1 | TNK1 | cell-free assay | – | competition with immobilised ligand | 1 µM | inhibition | > 65%
C=CC(=O)N1C[C@@H](n2nc(C#Cc3c(F)cc4c(ncn4C4CC4)c3F)c(C(N)=O)c2NC)C[C@@H]1COC | TNK1 | enzyme activity | inhibitor | mobility shift | 1 µM | inhibition | 89.5%
Cc1cc(OS(=O)(=O)Oc2ccc(C(C)(C)C)cc2)cc(C(=O)NO)c1 | HDAC6 | enzyme activity | inhibitor | fluorescence | 10 µM | inhibition | 36%
CNc1ncc2c(/C=C/C(=O)N3CCC(OC)CC3)nn(Cc3cccc(C(F)(F)F)c3)c2n1 | Dual specificity protein kinase TTK (TTK, Homo sapiens, UniProt P33981) | enzyme activity | inhibitor | radiometric | 1 µM | remaining activity | 105%
Cc1cc([C@@H](C)Nc2ccccc2C(=O)O)c2nc(N3CCC(F)(F)CC3)c(C#N)c(=O)n2c1 | Serine/threonine-protein kinase PAK 2 (PAK2, Homo sapiens, UniProt Q13177) | binding | – | competition with immobilised ligand | 1 µM | remaining binding | 100%
Cc1c(OS(=O)(=O)Oc2ccc(-n3ccnc3)cc2)cccc1C(=O)NO | HDAC6 | enzyme activity | inhibitor | fluorescence | 10 µM | inhibition | 46%
C=CC(=O)N1CCC(COCC(=O)N2CCN(c3nc(-c4cnc(N)nc4C(F)F)nc(N4CCOC[C@@H]4C)n3)CC2)CC1 | Serine/threonine-protein kinase MAK (MAK, Homo sapiens, UniProt P20794) | binding | – | competition with immobilised ligand | 1 µM | remaining binding | 100%
Cc1cc(OS(=O)(=O)Oc2cccc(C(C)C)c2)cc(C(=O)NO)c1 | HDAC6 | enzyme activity | inhibitor | fluorescence | 10 µM | inhibition | 58%
Cc1cc(NC(=O)c2cccc(NC(=O)/C=C/CN(C)C)c2)ccc1Nc1nccc(-c2cccnc2)n1 | TNK1 | binding | – | competition with immobilised ligand | 1 µM | remaining binding | 57%
